Measurements from PMC2900633 (Bioorganic & medicinal chemistry, 2008).

Legend:
[1] = system: Jurkat, PC3 and LNCaP cells; experiment: MTT assay, statements over all three cell lines; format: cell-based
[2] = system: LNCaP cells; experiment: MTT assay, LNCaP cells; format: cell-based; details: 24 h, ±10 μM
[3] = system: PC3 cells; experiment: Endogenous PS exposure, Annexin V-FITC flow cytometry; format: cell-based; details: scramblase 100 μM, 37°C, 2 hours, background value 2 %
In short: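 PC3 cells were grown in Ham's F-12K with 10% FBS at 37°C, 5% CO2. At 90% confluency they were PBS-washed, trypsinised and resuspended in TES buffer at 1 × 10^5 cells/mL. Test compound (100 μM, from DMSO stock) was added for 2 h at 37°C. Cells were then stained in binding buffer with Annexin V-FITC plus 7AAD (500 ng/mL) for 15 min at 37°C. Flow cytometry excluded 7AAD-positive cells. Three independent experiments were run.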

[4] = system: erythrocytes; details: raised from 1 %, previous work, ref 8f; cited from earlier work

Compound | LD50 (effect on mitochondrial reductase activity) [1] [µM] | LD50, LNCaP cells [2] [µM] | fraction of Annexin-stained cells [3] [%] | fraction of Annexin-stained cells, erythrocytes [4] [%]
Cc1ccc(S(=O)(=O)NCCN(CCNC(=S)Nc2ccc(Cl)cc2)CCNS(=O)(=O)c2ccc(C)cc2)cc1 [scramblase 14] | > 15 | 15 |  | 
Cc1ccc(S(=O)(=O)NCCN(CCNC(=O)Nc2ccc(C(C)C)cc2)CCNS(=O)(=O)c2ccc(C)cc2)cc1 [scramblase 9] |  |  | < 5 | 
Cc1ccc(S(=O)(=O)NCCN(CCNC(=O)Nc2ccc(C(F)(F)F)cc2)CCNS(=O)(=O)c2ccc(C)cc2)cc1 [scramblase 5] |  |  | 10 | 
Cc1ccc(S(=O)(=O)NCCN(CCNCc2ccccc2)CCNS(=O)(=O)c2ccc(C)cc2)cc1 [scramblase 16] | > 15 | 40 |  | 
Cc1ccc(S(=O)(=O)NCCN(CCNC(=O)[C@H](N)Cc2ccccc2)CCNS(=O)(=O)c2ccc(C)cc2)cc1.Cl [scramblase 15] | > 15 | 40 |  | 
Cc1ccc(S(=O)(=O)NCCN(CCNC(=O)Nc2ccc([N+](=O)[O-])cc2)CCNS(=O)(=O)c2ccc(C)cc2)cc1 [scramblase 2] |  |  | < 5 | 34
